Assay [1] concerns the target Cannabinoid receptor 2 (Mus musculus) (UniProt P47936). Description: Agonist activity at CB2R in LPS induced mouse BV2 cells assessed as decrease in IL6 secretion at 10 uM preincubated for 30 mins followed by LPS stimulation for 4 hrs by ELISA. Type of assay: cell-based. To be noted: BV-2, filed as agonist, time 270.0 min. The gist of the method:
(§1)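 BV-2 murine microglia grown in high-glucose DMEM with 10% FBS. Treatments in FBS-free medium: test agonist 10 μM for 30 min, then LPS 5 μg/ml for 4 h; SR144528 10 μM given 15 min before agonist. DMSO ≤0.1% final. Medium spun 10 min at 1000×g; IL-1β, IL-6, IL-10 quantified by ELISA; three independent experiments in duplicate.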
(In an ELISA, binding on a coated surface is turned into a signal by an enzyme label.)

Assay [2] has the same target. In words: Agonist activity at CB2R in LPS induced mouse BV2 cells assessed as decrease in IL-1beta secretion at 10 uM preincubated for 30 mins followed by LPS stimulation for 4 hrs by ELISA. Type of assay: cell-based. Particulars: BV-2, filed as agonist, time 270.0 min. The method, boiled down: as §1
Assay [3] has the same target. Description: Agonist activity at CB2R in LPS induced mouse BV2 cells assessed as increase in IL-10 secretion at 10 uM preincubated for 30 mins followed by LPS stimulation for 4 hrs by ELISA. Type of assay: cell-based. Particulars: BV-2, filed as agonist, time 270.0 min. The gist of the method:
as §1

Assay [4] addresses T1, Cannabinoid receptor 2 (Homo sapiens, UniProt P34972). In words: Inverse agonist activity at human CB2R expressed in CHO cell membranes after 90 mins by [35S]GTPgammaS assay. In kind it is functional, Membrane. The gist of the method:
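In-house CHO membranes expressing hCB1 or hCB2 (10 µg) in 50 mM Tris-HCl, 3 mM MgCl2, 0.2 mM EDTA, 100 mM NaCl, 0.5% fatty-acid-free BSA, pH 7.4, with 10 μM GDP and 0.1 nM [35S]GTPγS. Incubated 90 min at 30 °C; antagonist pre-incubated 30 min. Nonspecific binding with 10 μM GTPγS; bound label by filtration and counting; ≥3 experiments in triplicate.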
In general terms: Binding of GTPγS marks nucleotide exchange on a G protein.

The target in a further assay is T2, Monoglyceride lipase (Homo sapiens, UniProt Q99685).
T2 sequence (Q99685 whole entry): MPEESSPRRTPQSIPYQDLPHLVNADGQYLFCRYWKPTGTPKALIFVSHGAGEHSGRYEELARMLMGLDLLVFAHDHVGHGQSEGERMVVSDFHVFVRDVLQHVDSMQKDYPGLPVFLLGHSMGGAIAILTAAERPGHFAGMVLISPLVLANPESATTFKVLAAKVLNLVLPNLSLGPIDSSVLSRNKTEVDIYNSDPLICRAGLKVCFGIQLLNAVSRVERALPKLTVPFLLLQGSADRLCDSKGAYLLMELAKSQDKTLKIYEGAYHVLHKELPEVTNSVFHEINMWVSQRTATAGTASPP
In words: Inhibition of MAGL in human U937 cells using [glycerol-1,2,3-3H]2-OG as substrate preincubated for 15 mins followed by substrate addition and measured after 15 mins by liquid scintillation spectroscopy. In kind it is cell-based, U-937. The gist of the method:
(§2)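 Intact U937 cells, 10^6 per condition, pre-incubated with compound 15 min at 37 °C with shaking (screen at 10 μM; full curves for hits). Substrate: 1 μM AEA with 1 nM [3H]AEA (FAAH) or 10 μM 2-OG with 5 nM [3H]2-OG (MAGL), 15 min at 37 °C. Stopped with CHCl3:MeOH 1:1, aqueous tritium counted; mean ± SD, ≥3 experiments in triplicate.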

In assay [5] the target is T3, Fatty-acid amide hydrolase 1 (Homo sapiens, UniProt O00519).
T3 sequence (O00519 whole entry): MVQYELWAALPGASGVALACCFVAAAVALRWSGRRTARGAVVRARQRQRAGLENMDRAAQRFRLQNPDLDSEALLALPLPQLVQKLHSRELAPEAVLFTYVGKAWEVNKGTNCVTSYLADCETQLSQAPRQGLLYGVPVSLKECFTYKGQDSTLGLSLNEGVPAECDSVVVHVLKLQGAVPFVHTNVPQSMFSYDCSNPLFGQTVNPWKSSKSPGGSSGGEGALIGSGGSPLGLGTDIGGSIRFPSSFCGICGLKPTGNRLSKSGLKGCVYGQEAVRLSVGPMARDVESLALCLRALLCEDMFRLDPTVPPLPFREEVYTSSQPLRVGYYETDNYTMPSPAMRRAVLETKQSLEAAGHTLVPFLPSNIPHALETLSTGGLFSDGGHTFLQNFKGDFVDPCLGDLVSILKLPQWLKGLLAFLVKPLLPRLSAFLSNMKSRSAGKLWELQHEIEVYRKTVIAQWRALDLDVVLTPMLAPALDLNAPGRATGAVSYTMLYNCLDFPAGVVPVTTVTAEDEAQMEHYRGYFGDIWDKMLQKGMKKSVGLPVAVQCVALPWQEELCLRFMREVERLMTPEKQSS
Description: Inhibition of FAAH in human U937 cells using [ethanolamine-1-3H]AEA as substrate preincubated for 15 mins followed by substrate addition and measured after 15 mins by liquid scintillation spectroscopy. In kind it is cell-based, U-937. The gist of the method: as §2

For assay [6], the target named is T4, Lysophosphatidylserine lipase ABHD12 (Homo sapiens, UniProt Q8N2K0).
T4 sequence (Q8N2K0 whole entry): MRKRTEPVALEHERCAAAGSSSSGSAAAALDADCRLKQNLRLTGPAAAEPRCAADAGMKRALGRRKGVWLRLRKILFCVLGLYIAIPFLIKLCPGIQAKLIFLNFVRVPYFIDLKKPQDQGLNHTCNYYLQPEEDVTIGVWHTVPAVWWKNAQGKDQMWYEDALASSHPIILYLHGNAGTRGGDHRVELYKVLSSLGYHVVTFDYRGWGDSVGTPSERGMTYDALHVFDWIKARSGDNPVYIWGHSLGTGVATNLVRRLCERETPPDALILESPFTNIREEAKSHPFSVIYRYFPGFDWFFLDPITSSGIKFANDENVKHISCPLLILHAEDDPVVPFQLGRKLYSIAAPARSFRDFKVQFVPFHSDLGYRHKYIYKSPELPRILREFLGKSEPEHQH
Description: Inhibition of human ABHD12 expressed in HEK293 cells using 2-OG as substrate preincubated for 30 mins followed by substrate addition and measured after 5 mins by liquid scintillation spectroscopy. In kind it is cell-based. The gist of the method: (§3)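 Homogenates (40 µg) from HEK293 stably expressing hABHD6 or hABHD12 pre-incubated with compound 30 min at 37 °C in […], 0.1% BSA, pH 7.6; then 10 μM 2-OG for 5 min at 37 °C. Aqueous phase tritium counted after CHCl3:MeOH stop; no-enzyme blanks and non-transfected HEK293 hydrolysis subtracted. Controls WWL70 10 μM, THL 20 μM.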

Assay [7] concerns the target T5, Cannabinoid receptor 1 (Homo sapiens, UniProt P21554). In words: Displacement of [3H]CP55940 from recombinant human CB1R expressed in CHO cell membranes incubated for 90 mins. Also noted: species or system Membrane. A general note: In a radioligand displacement assay an active substance lowers the binding of a labelled ligand.
Assay [8] addresses T1, Cannabinoid receptor 2. In words: Displacement of [3H]CP55940 from recombinant human CB2R expressed in CHO cell membranes incubated for 90 mins. Also noted: species or system Membrane.
Assay [9] deals with T6, Monoacylglycerol lipase ABHD6 (Homo sapiens, UniProt Q9BV23).
T6 sequence (Q9BV23 whole entry): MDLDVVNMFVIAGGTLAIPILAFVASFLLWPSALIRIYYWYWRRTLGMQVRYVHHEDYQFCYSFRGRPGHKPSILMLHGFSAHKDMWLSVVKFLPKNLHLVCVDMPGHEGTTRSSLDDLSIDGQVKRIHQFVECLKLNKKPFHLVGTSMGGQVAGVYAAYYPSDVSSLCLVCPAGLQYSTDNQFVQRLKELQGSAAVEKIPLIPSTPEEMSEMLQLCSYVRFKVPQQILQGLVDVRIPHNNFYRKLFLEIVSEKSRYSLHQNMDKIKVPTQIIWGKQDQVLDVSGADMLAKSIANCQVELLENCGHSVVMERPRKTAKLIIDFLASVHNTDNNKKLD
Description: Inhibition of human ABHD6 expressed in HEK293 cells using 2-OG as substrate preincubated for 30 mins followed by substrate addition and measured after 5 mins by liquid scintillation spectroscopy. Type of assay: cell-based. The gist of the method: as §3

The target in assay [10] is T5, Cannabinoid receptor 1. In words: Partial agonist activity at human CB1R expressed in CHO cell membranes after 90 mins by [35S]GTPgammaS assay. In kind it is functional, Membrane. The gist of the method:
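Membranes from CHO cells stably expressing hCB1 (10 µg), in 50 mM Tris-HCl, 3 mM MgCl2, 0.2 mM EDTA, 100 mM NaCl, 0.5% fatty-acid-free BSA, pH 7.4, with 10 µM GDP and 0.1 nM [35S]GTPγS. Compounds added at several concentrations. Incubated 90 min at 30 °C, then rapid filtration and radioactivity counting. Non-specific binding measured with 10 µM GTPγS.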

Activity calls are given as the source filed them. The calls are words filed in the database; no cut-off is given here. Some results are limits rather than exact numbers.

Chain of Cannabinoid receptor 2 (Mus musculus) (P47936 whole entry): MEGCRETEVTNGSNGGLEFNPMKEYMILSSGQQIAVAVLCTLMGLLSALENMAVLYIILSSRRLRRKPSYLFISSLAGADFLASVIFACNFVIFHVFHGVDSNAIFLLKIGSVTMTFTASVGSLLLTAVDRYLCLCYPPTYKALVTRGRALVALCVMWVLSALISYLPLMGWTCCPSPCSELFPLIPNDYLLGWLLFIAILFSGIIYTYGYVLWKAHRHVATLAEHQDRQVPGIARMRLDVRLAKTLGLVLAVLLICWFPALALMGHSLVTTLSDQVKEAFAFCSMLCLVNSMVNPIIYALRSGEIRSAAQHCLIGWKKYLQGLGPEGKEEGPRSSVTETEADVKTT
T5 sequence (P21554 whole entry): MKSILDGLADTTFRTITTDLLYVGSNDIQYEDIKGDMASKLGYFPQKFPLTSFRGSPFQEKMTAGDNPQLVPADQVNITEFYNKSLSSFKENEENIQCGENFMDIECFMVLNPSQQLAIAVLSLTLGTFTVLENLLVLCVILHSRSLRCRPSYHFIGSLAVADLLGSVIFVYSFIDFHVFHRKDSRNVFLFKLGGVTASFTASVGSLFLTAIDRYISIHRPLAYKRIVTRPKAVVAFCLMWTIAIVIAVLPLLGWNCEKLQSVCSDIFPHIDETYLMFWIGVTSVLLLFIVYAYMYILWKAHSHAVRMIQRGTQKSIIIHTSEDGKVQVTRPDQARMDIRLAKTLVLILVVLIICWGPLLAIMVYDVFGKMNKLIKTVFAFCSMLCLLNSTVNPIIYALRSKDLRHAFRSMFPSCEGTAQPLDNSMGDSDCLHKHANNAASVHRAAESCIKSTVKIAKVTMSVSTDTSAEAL
T1 sequence (P34972 whole entry): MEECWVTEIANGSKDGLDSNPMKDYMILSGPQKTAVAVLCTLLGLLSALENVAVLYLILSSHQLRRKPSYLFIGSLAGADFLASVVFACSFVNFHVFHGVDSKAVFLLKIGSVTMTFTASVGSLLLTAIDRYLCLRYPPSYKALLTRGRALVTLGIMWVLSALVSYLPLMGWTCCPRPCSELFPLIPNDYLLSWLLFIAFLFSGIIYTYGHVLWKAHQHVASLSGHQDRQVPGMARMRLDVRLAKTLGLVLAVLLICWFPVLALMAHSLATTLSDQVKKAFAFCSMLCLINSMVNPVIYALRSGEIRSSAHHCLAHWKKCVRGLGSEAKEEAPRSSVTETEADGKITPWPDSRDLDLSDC

In the case of `CCCC(C)(C)c1ccc2c(c1)OC(C)(C)[C@@H]1CC=C(C)C[C@@H]21`, the result in [1], in assay [2] and in assay [3] was Active.

In general, EC50 refers to the midpoint of the concentration-response curve. A low value points to higher potency in that assay. What is called IC50 is the concentration that inhibits the measured activity by half. A word on the Ki: it is the equilibrium dissociation constant of an inhibitor or competing ligand from its target. Take `Cc1c(-c2ccc(F)cc2)cc(C(=O)NC2CCCCCC2)c(=O)n1Cc1ccc(F)cc1`: the EC50 at Cannabinoid receptor 2 [4] is 6.45 nM; at Cannabinoid receptor 1 [10], 120 nM. Also, the IC50 is greater than 10000 nM against Monoglyceride lipase, 530 nM in [5], 600 nM in assay [6] and greater than 10000 nM in [9]. Moreover, the Ki came to 49.3 nM at Cannabinoid receptor 1 [7] and 28.9 nM at Cannabinoid receptor 2 [8].

(Values after ChEMBL document CHEMBL4706601, “The endocannabinoid system dual-target ligand N-cycloheptyl-1,2-dihydro-5-bromo-1-(4-fluorobenzyl)-6-methyl-2-oxo-pyridine-3-carboxamide improves disease severity in a mouse model of multiple sclerosis” (Eur J Med Chem, 2020).)
